# In ChEMBL document CHEMBL1806465, “Synthesis and biological evaluation of 4-nitro-substituted 1,3-diaryltriazenes as a novel class of potent antitumor agents” (Eur J Med Chem, 2011):
# Activity calls are given as the source filed them. The calls are words filed in the database; no cut-off is given here.
# Assays:
# HeLa [1] = assay: Induction of Grp78 expression in human HeLa cells at 0.09 to 7 uM after 48 hrs by Western blot analysis; format: functional, cell-based
# Procedure, shortened: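 Logarithmically growing HeLa cells were exposed to varying concentrations for 48 h, or to 7 µM for varying times. Cell extracts were run on 10% SDS gels and transferred to nitrocellulose. Membranes were blocked in 5% milk and probed with anti-Grp78 (1:1000, overnight, 4 °C), then an HRP secondary (1:5000, 2 h, RT). Detection was by ECL, with ERK2 reprobing as the loading control.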
# HeLa [2] = assay: Cell cycle arrest in human HeLa cells assessed as accumulation at G2/M phase at 0.78 uM after 48 hrs by propidium iodide staining -based flow cytometry (reference value: 9.9 %); format: functional
# Procedure, shortened: (§1)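 HeLa seeded at 100 000 cells/well, treated next day with 0.78, 7 or 21 µM for 24, 48 or 72 h. Adherent plus floating cells collected, PBS-washed, fixed overnight in 70% ethanol at −20 °C, RNase A 30 µg/ml 1 h RT, propidium iodide 16.7 µg/ml 30 min dark; DNA content by flow cytometry, phase percentages including subG1 reported.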
# HeLa [3] = assay: Cell cycle arrest in human HeLa cells assessed as accumulation at subG1 phase at 0.78 uM after 48 hrs by propidium iodide staining -based flow cytometry (reference value: 8.5 %); format: functional; procedure, shortened: as §1
# HeLa [4] = assay: Cell cycle arrest in human HeLa cells assessed as accumulation at G0/G1 phase at 21 uM after 48 hrs by propidium iodide staining -based flow cytometry (reference value: 63.8 %); format: functional; procedure, shortened: as §1
# HeLa [5] = assay: Induction of apoptotis in human HeLa cells assessed as cleavage of procaspase 9 at 7 uM after 48 hrs by Western blot analysis; format: functional, cell-based
# Procedure, shortened: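 HeLa cells were treated for 48 h at 7 µM and analysed by Western blot (10% SDS gels, nitrocellulose, HRP secondary, ECL, ERK2 loading control) for cleavage of apoptotic proteins. Antibodies: anti-PARP 1:4000; anti-caspase-3 and anti-caspase-8 1:1000; rabbit polyclonal anti-caspase-9 1:1000.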
# [6] = Therapeutic index, ratio IC50 for cisplatin-resistant human CA3ST cells to IC50 for normal human fibroblasts; format: cell-based; details: read-out: Ratio IC50
# Procedure, shortened: (§2)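 IC50 values came from an MTT assay. Cells were seeded at 3000 per well and dosed the next day, with each concentration in quadruplicate. After 72 h at 37 °C, MTT (20 µg/well) was added for 4 h; formazan was dissolved in DMSO and read at 545 nm. Each experiment was done three times. Normal skin fibroblasts were used at 32 and 36 population doublings. T.I. = tumor-cell IC50 / fibroblast IC50.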
# HeLa [7] = assay: Cell cycle arrest in human HeLa cells assessed as accumulation at G0/G1 phase at 21 uM after 24 hrs by propidium iodide staining -based flow cytometry (reference value: 60.6 %); format: functional; procedure, shortened: as §1
# [8] = Therapeutic index, ratio IC50 for human RT112 cells to IC50 for normal human fibroblasts; format: cell-based, RT-112; details: RT112 cells versus normal human fibroblasts, read-out: Ratio IC50; procedure, shortened: as §2
# HeLa [9] = assay: Cell cycle arrest in human HeLa cells assessed as accumulation at G2/M phase at 0.78 uM after 24 hrs by propidium iodide staining -based flow cytometry (reference value: 11.7 %); format: functional; procedure, shortened: as §1
# HeLa [10] = assay: Induction of CHOP expression in human HeLa cells at 7 uM up to 8 hrs by Western blot analysis; format: functional, cell-based
# Procedure, shortened: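 Log-phase HeLa exposed to a concentration series for 48 h, or to 7 µM over a time course. Extracts resolved on 10% SDS gels, blotted to nitrocellulose, blocked 5% milk; anti-CHOP 1:1000 in 5% BSA overnight at 4 °C, HRP secondary 1:5000 2 h RT, ECL detection; ERK2 reprobe as loading control.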
# HeLa [11] = assay: Cell cycle arrest in human HeLa cells assessed as accumulation at S phase at 0.78 uM after 48 hrs by propidium iodide staining -based flow cytometry (reference value: 26.3 %); format: functional; procedure, shortened: as §1
# HeLa [12] = assay: Cell cycle arrest in human HeLa cells assessed as accumulation at G0/G1 phase at 7 uM after 48 hrs by propidium iodide staining -based flow cytometry (reference value: 63.8 %); format: functional; procedure, shortened: as §1
# HeLa [13] = assay: Cell cycle arrest in human HeLa cells assessed as accumulation at subG1 phase at 7 uM after 48 hrs by propidium iodide staining -based flow cytometry (reference value: 8.5 %); format: functional; procedure, shortened: as §1
# HeLa [14] = assay: Cell cycle arrest in human HeLa cells assessed as accumulation at G2/M phase at 7 uM after 48 hrs by propidium iodide staining -based flow cytometry (reference value: 9.9 %); format: functional; procedure, shortened: as §1
smiles,measurement,setting,value
CC(=O)N(/N=N/c1ccc([N+](=O)[O-])cc1Cl)c1ccc([N+](=O)[O-])cc1Cl,Activity,HeLa [1],Active
same,Activity,HeLa [2],7%
same,Activity,HeLa [3],15.8%
same,Activity,HeLa [4],73%
same,Activity,HeLa [5],Active
same,selectivity ratio,[6],0.045
same,Activity,HeLa [7],69.3%
same,selectivity ratio,[8],0.514
same,Activity,HeLa [9],10.5%
same,Activity,HeLa [10],inactive
same,Activity,HeLa [11],18.5%
same,Activity,HeLa [12],76.2%
same,Activity,HeLa [13],23.8%
same,Activity,HeLa [14],9.6%
